# Reference: ChEMBL document CHEMBL4689842, “EUbOPEN Chemogenomics Library wave 1” (2021)
# Where “and” joins values, the source holds several entries; their conditions need not be identical. Identical values can stand only once.
# Key:
# Assay type in all cases: toxicity, cell-based
# [1] = system: U2OS; experiment: Incucyte cell viability with U2OS; settings: human, 10 µM, compound concentration 10 uM; further: filed as whole numbers so only -1 and 0 and 1 occur
# [2] = system: HEK-293T; experiment: Multiplex assay against HEK293T; settings: human, 1 µM, compound concentration 1 uM;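 on Population Tubulin-Different-Phenotype (%): share of the cells with healthy nuclei that show this phenotype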
# How it was run: (§1)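 Cells were classed with CellPathfinder machine-learning gating, first as Hoechst high-intensity objects or normal cells, then (normal cells) as healthy, pyknosed or fragmented nuclei, and finally (pyknosed cells) as mitotic or apoptotic. Staining of live cells at seeding used Hoechst33342, BioTracker Green Microtubule Cytoskeleton Dye, MitoTracker Red and Annexin V Alexa Fluor 680, with imaging on a CQ1 microscope at 37°C and 5% CO2 after compound addition. Tubulin, mitochondrial-mass and membrane-permeability phenotypes are per cents of healthy-nucleus cells.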
# [3] = system: U2OS; experiment: Multiplex assay against U2OS; settings: human, 1 µM, compound concentration 1 uM; how it was run: as §1
# [4] = system: HEK-293T; experiment: Incucyte cell viability with HEK293T; settings: human, 10 µM, compound concentration 10 uM; further: filed as whole numbers so only -1 and 0 and 1 occur
# [5] = system: Fibroblast; experiment: Multiplex assay against human fibroblast; settings: 1 µM, compound concentration 1 uM; how it was run: as §1
# [6] = system: Fibroblast; experiment: Incucyte cell viability with human fibroblast; settings: 10 µM, compound concentration 10 uM; further: filed as whole numbers so only -1 and 0 and 1 occur
# [7] = 6 h, replicate number 1, timepoint 6 hours
# [8] = 12 h, replicate number 1, timepoint 12 hours
# [9] = 12 h, replicate number 2, timepoint 12 hours
# [10] = 18 h, replicate number 1, timepoint 18 hours
# [11] = 24 h, replicate number 1, timepoint 24 hours
# [12] = 0 h, replicate number 1, timepoint 0 hours
smiles,measurement,setting,value
CC[C@@H]1C(=O)N(C)c2cnc(Nc3ccc(C(=O)N[C@H]4CC[C@H](N5CCN(CC6CC6)CC5)CC4)cc3OC)nc2N1C(C)C [VOLASERTIB],Growth Rate,"[1]; 0 h, replicate number 2, timepoint 0 hours",0
same,Growth Rate,[1]; [7],1
same,Growth Rate,[1]; [8],0
same,Growth Rate,[1]; [9],1
same,Growth Rate,[1]; [10],0
same,Growth Rate,[1]; [11],0
same,Population Apoptotic (%),"[2]; 12 h, replicate 1",44% and 18%
same,Population Fragmented Nuclei (%),"[2]; 12 h, replicate 1",29% and 10%
same,Population Healthy Nuclei (%),"[2]; 12 h, replicate 1",31% and 58%
same,Population Hoechst High Intensity Objects (%),"[2]; 12 h, replicate 1",18% and 13%
same,Population Membrane Permeable-Phenotype (%),"[2]; 12 h, replicate 1",15% and 21%
same,Population Mitotic Cells (%),"[2]; 12 h, replicate 1",55% and 81%
same,Population Normal (%),"[2]; 12 h, replicate 1",81% and 86%
same,Population Pyknosed Nuclei (%),"[2]; 12 h, replicate 1",38% and 30%
same,Population Tubulin-Different-Phenotype (%),"[2]; 12 h, replicate 1",77% and 61%
same,Total Cell Count,"[2]; 12 h, replicate 1",539 and 544
same,Population Fragmented Nuclei (%),"[2]; 12 h, replicate 2",3%
same,Population Healthy Nuclei (%),"[2]; 12 h, replicate 2",76%
same,Population Hoechst High Intensity Objects (%),"[2]; 12 h, replicate 2",2% and 5%
same,Population Membrane Permeable-Phenotype (%),"[2]; 12 h, replicate 2",18% and 12%
same,Population Mitochondria Different-Phenotype (%),"[2]; 12 h, replicate 2",31% and 62%
same,Population Mitotic Cells (%),"[2]; 12 h, replicate 2",93% and 80%
same,Population Normal (%),"[2]; 12 h, replicate 2",97% and 94%
same,Population Pyknosed Nuclei (%),"[2]; 12 h, replicate 2",19%
same,Population Tubulin-Different-Phenotype (%),"[2]; 12 h, replicate 2",87% and 96%
same,Total Cell Count,"[2]; 12 h, replicate 2",982 and 1003
same,Population Healthy Nuclei (%),"[2]; 24 h, replicate 1",30% and 54%
same,Population Hoechst High Intensity Objects (%),"[2]; 24 h, replicate 1",21% and 9%
same,Population Membrane Permeable-Phenotype (%),"[2]; 24 h, replicate 1",9% and 11%
same,Population Mitotic Cells (%),"[2]; 24 h, replicate 1",53% and 84%
same,Population Normal (%),"[2]; 24 h, replicate 1",78% and 90%
same,Population Pyknosed Nuclei (%),"[2]; 24 h, replicate 1",36% and 34%
same,Population Tubulin-Different-Phenotype (%),"[2]; 24 h, replicate 1",77% and 76%
same,Total Cell Count,"[2]; 24 h, replicate 1",579 and 547
same,Population Apoptotic (%),"[2]; 24 h, replicate 2",6% and 12%
same,Population Fragmented Nuclei (%),"[2]; 24 h, replicate 2",3% and 7%
same,Population Healthy Nuclei (%),"[2]; 24 h, replicate 2",47% and 61%
same,Population Hoechst High Intensity Objects (%),"[2]; 24 h, replicate 2",3% and 6%
same,Population Membrane Permeable-Phenotype (%),"[2]; 24 h, replicate 2",7% and 10%
same,Population Mitochondria Different-Phenotype (%),"[2]; 24 h, replicate 2",28% and 53%
same,Population Mitotic Cells (%),"[2]; 24 h, replicate 2",93% and 87%
same,Population Normal (%),"[2]; 24 h, replicate 2",96% and 93%
same,Population Pyknosed Nuclei (%),"[2]; 24 h, replicate 2",48% and 30%
same,Population Tubulin-Different-Phenotype (%),"[2]; 24 h, replicate 2",91% and 83%
same,Total Cell Count,"[2]; 24 h, replicate 2",956 and 1101
same,Population Apoptotic (%),"[3]; 12 h, replicate 1",60% and 78%
same,Population Fragmented Nuclei (%),"[3]; 12 h, replicate 1",8% and 12%
same,Population Healthy Nuclei (%),"[3]; 12 h, replicate 1",81% and 61%
same,Population Hoechst High Intensity Objects (%),"[3]; 12 h, replicate 1",4% and 3%
same,Population Membrane Permeable-Phenotype (%),"[3]; 12 h, replicate 1",46% and 31%
same,Population Mitochondria Different-Phenotype (%),"[3]; 12 h, replicate 1",32% and 71%
same,Population Mitotic Cells (%),"[3]; 12 h, replicate 1",40% and 21%
same,Population Normal (%),"[3]; 12 h, replicate 1",95% and 96%
same,Population Pyknosed Nuclei (%),"[3]; 12 h, replicate 1",10% and 25%
same,Population Tubulin-Different-Phenotype (%),"[3]; 12 h, replicate 1",88% and 100%
same,Total Cell Count,"[3]; 12 h, replicate 1",145 and 156
same,Population Apoptotic (%),"[3]; 12 h, replicate 2",75% and 76%
same,Population Fragmented Nuclei (%),"[3]; 12 h, replicate 2",11% and 18%
same,Population Healthy Nuclei (%),"[3]; 12 h, replicate 2",82% and 57%
same,Population Hoechst High Intensity Objects (%),"[3]; 12 h, replicate 2",21% and 7%
same,Population Membrane Permeable-Phenotype (%),"[3]; 12 h, replicate 2",30% and 61%
same,Population Mitochondria Different-Phenotype (%),"[3]; 12 h, replicate 2",46% and 96%
same,Population Mitotic Cells (%),"[3]; 12 h, replicate 2",25% and 24%
same,Population Normal (%),"[3]; 12 h, replicate 2",78% and 92%
same,Population Tubulin-Different-Phenotype (%),"[3]; 12 h, replicate 2",94%
same,Total Cell Count,"[3]; 12 h, replicate 2",110 and 80
same,Population Apoptotic (%),"[3]; 24 h, replicate 1",66% and 77%
same,Population Fragmented Nuclei (%),"[3]; 24 h, replicate 1",10%
same,Population Healthy Nuclei (%),"[3]; 24 h, replicate 1",76% and 58%
same,Population Hoechst High Intensity Objects (%),"[3]; 24 h, replicate 1",5%
same,Population Membrane Permeable-Phenotype (%),"[3]; 24 h, replicate 1",28% and 82%
same,Population Mitochondria Different-Phenotype (%),"[3]; 24 h, replicate 1",38% and 96%
same,Population Mitotic Cells (%),"[3]; 24 h, replicate 1",33% and 22%
same,Population Normal (%),"[3]; 24 h, replicate 1",94%
same,Population Pyknosed Nuclei (%),"[3]; 24 h, replicate 1",14% and 23%
same,Population Tubulin-Different-Phenotype (%),"[3]; 24 h, replicate 1",78%
same,Total Cell Count,"[3]; 24 h, replicate 1",159 and 158
same,Population Apoptotic (%),"[3]; 24 h, replicate 2",65% and 61%
same,Population Fragmented Nuclei (%),"[3]; 24 h, replicate 2",18% and 15%
same,Population Healthy Nuclei (%),"[3]; 24 h, replicate 2",48% and 67%
same,Population Hoechst High Intensity Objects (%),"[3]; 24 h, replicate 2",10% and 12%
same,Population Membrane Permeable-Phenotype (%),"[3]; 24 h, replicate 2",86%
same,Population Mitochondria Different-Phenotype (%),"[3]; 24 h, replicate 2",100% and 57%
same,Population Mitotic Cells (%),"[3]; 24 h, replicate 2",34% and 38%
same,Population Normal (%),"[3]; 24 h, replicate 2",89% and 87%
same,Population Pyknosed Nuclei (%),"[3]; 24 h, replicate 2",32% and 17%
same,Population Tubulin-Different-Phenotype (%),"[3]; 24 h, replicate 2",100% and 71%
same,Total Cell Count,"[3]; 24 h, replicate 2",83 and 123
same,Growth Rate,[4]; [12],0
same,Growth Rate,[4]; [7],0
same,Growth Rate,[4]; [8],0
same,Growth Rate,[4]; [10],0
same,Growth Rate,[4]; [11],0
same,Population Apoptotic (%),"[5]; 12 h, replicate 1",76% and 71%
same,Population Fragmented Nuclei (%),"[5]; 12 h, replicate 1",43% and 28%
same,Population Healthy Nuclei (%),"[5]; 12 h, replicate 1",42% and 54%
same,Population Hoechst High Intensity Objects (%),"[5]; 12 h, replicate 1",14% and 22%
same,Population Membrane Permeable-Phenotype (%),"[5]; 12 h, replicate 1",9% and 7%
same,Population Mitochondria Different-Phenotype (%),"[5]; 12 h, replicate 1",6% and 11%
same,Population Mitotic Cells (%),"[5]; 12 h, replicate 1",24% and 28%
same,Population Normal (%),"[5]; 12 h, replicate 1",85% and 77%
same,Population Pyknosed Nuclei (%),"[5]; 12 h, replicate 1",13% and 16%
same,Total Cell Count,"[5]; 12 h, replicate 1",213 and 342
same,Population Apoptotic (%),"[5]; 12 h, replicate 2",53% and 50%
same,Population Fragmented Nuclei (%),"[5]; 12 h, replicate 2",48% and 67%
same,Population Healthy Nuclei (%),"[5]; 12 h, replicate 2",32% and 24%
same,Population Hoechst High Intensity Objects (%),"[5]; 12 h, replicate 2",36% and 43%
same,Population Membrane Permeable-Phenotype (%),"[5]; 12 h, replicate 2",17% and 16%
same,Population Mitochondria Different-Phenotype (%),"[5]; 12 h, replicate 2",26% and 33%
same,Population Mitotic Cells (%),"[5]; 12 h, replicate 2",46% and 50%
same,Population Normal (%),"[5]; 12 h, replicate 2",63% and 56%
same,Population Pyknosed Nuclei (%),"[5]; 12 h, replicate 2",18% and 8%
same,Population Tubulin-Different-Phenotype (%),"[5]; 12 h, replicate 2",78% and 58%
same,Total Cell Count,"[5]; 12 h, replicate 2",111 and 87
same,Population Apoptotic (%),"[5]; 24 h, replicate 1",84% and 80%
same,Population Fragmented Nuclei (%),"[5]; 24 h, replicate 1",23% and 37%
same,Population Healthy Nuclei (%),"[5]; 24 h, replicate 1",52% and 50%
same,Population Hoechst High Intensity Objects (%),"[5]; 24 h, replicate 1",31% and 16%
same,Population Membrane Permeable-Phenotype (%),"[5]; 24 h, replicate 1",7%
same,Population Mitotic Cells (%),"[5]; 24 h, replicate 1",15% and 19%
same,Population Normal (%),"[5]; 24 h, replicate 1",68% and 83%
same,Population Pyknosed Nuclei (%),"[5]; 24 h, replicate 1",24% and 11%
same,Total Cell Count,"[5]; 24 h, replicate 1",319 and 221
same,Population Apoptotic (%),"[5]; 24 h, replicate 2",100% and 64%
same,Population Fragmented Nuclei (%),"[5]; 24 h, replicate 2",62% and 44%
same,Population Healthy Nuclei (%),"[5]; 24 h, replicate 2",36% and 33%
same,Population Hoechst High Intensity Objects (%),"[5]; 24 h, replicate 2",38%
same,Population Membrane Permeable-Phenotype (%),"[5]; 24 h, replicate 2",5% and 13%
same,Population Mitochondria Different-Phenotype (%),"[5]; 24 h, replicate 2",22% and 45%
same,Population Normal (%),"[5]; 24 h, replicate 2",61%
same,Population Tubulin-Different-Phenotype (%),"[5]; 24 h, replicate 2",27% and 72%
same,Total Cell Count,"[5]; 24 h, replicate 2",81 and 106
same,Growth Rate,[6]; [12],0
same,Growth Rate,[6]; [8],0
same,Growth Rate,[6]; [9],1
same,Growth Rate,[6]; [10],0
same,Growth Rate,[6]; [11],0
